Screening data (PubChem)
SENP1 inh: blocks the human SENP1 SUMO protease catalytic domain; inhibition, % at 10 µM; Q9P0U3; AID 624204; recombinant SENP1 catalytic domain, CyPet-SUMO1-YPet FRET cleavage; 0.21% of 360,000 active;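 active means inhibition at least 30% at 10 µM, raw YFP signal under a set limit, fluorescence ratio 0.5 to 1.5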;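 further: 0% = enzyme with DMSO and 100% = no enzyme wells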
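System: Recombinant human SENP1 catalytic domain, His6-tagged | Incubation: Enzyme reaction for 50 min at room temperature, dark | Medium: Tris pH 8 with BME, BSA, NP40 and catalase | Also added: 25 nM SUMO1 FRET substrate | Compound: 10 µM single point, 0.5% DMSO | Measured by: FRET fluorescence in CFP and YFP emission channels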
VLA-4 inh: inhibition in a human VLA-4 binding assay; 0.2% of 330,000 active; inhibition, % (about 7 µM as worked out from the volumes in the protocol); VLA-4 expressing cells, ligand binding flow cytometry; AID 2557; P13612; in the data active means inhibition above about 50%
Myeloid diff 2: myeloid differentiation induction; 1% of 360,000 active; ER-HoxA9 myeloid progenitors, lysozyme-GFP differentiation, flow cytometry; AID 624256; calls only at 10 µM;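 active means normalized GFP-positive differentiation at or above the plate's own cutoff, the solvent-only control mean plus 3 SD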;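 further: cells exposed to compound for four days before flow analysis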
Platelet DG rel: modulates dense granule release in human platelets; human platelet-rich plasma, SFLLRN dense granule ATP release, luminescence; inhibition, %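 (compounds screened at 7.5 µM in platelet-rich plasma)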; 0.22% of 300,000 active;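 active means mean replicate score, as percent of positive control, at or above 50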
Myeloid diff CP1: promotes myeloid progenitor differentiation | shares compounds with Myeloid diff 2 | 2% of 2,300 active | AID 651706 | calls only | ER-HoxA9 myeloid progenitors, GFP/Mac1 double-positive flow;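 active means share of green or green-and-red cells above 9 and 9% in run 1 or 4 and 3% in run 2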
GFP autofluor: counter-screen for myeloid differentiation promoters: compound fluorescence | 7.4% of 2,300 active | ER-HoxA9 myeloid progenitors, no estrogen, GFP autofluorescence flow cytometry; vehicle wells 0%, positive control 100% | AID 651707 | shares compounds with Myeloid diff 2 | fluorescence response, % (concentration not given with the values);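 active means over 5% cells positive for green fluorescent reporter, or over 2% positive for both it and APC stain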;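 further: range taken on the double positive population between DMSO and positive control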
* hit, by the source's call. An excerpt weighted towards active compounds, which were near 1.5% of everything screened.

For COC1C(OC(=O)c2ccc(C)[nH]2)C(O)C(Oc2ccc3c(O)c(NC(=O)c4ccc(O)c(CC=C(C)C)c4)c(=O)oc3c2Cl)OC1(C)C (configuration not stated) the results were SENP1 inh 1.5, VLA-4 inh 5.4 and Myeloid diff 2 inactive.
`Cc1cc(NC(=O)COC(=O)c2c(C)nn(Cc3ccccc3)c2Cl)no1` gave SENP1 inh 1.8, VLA-4 inh -118.8, Myeloid diff 2 inactive, Platelet DG rel -0.6, Myeloid diff CP1 active and GFP autofluor 0.3.
For CCOC(=O)c1c(C)n(COCCO)c2ccc(O)cc12 the results were SENP1 inh 1.5, VLA-4 inh 17.0, Myeloid diff 2 inactive, Platelet DG rel 3.3, Myeloid diff CP1 inactive and GFP autofluor 0.0.
`CN1CCC(c2c[nH]c3ccc(O)cc23)CC1` gave SENP1 inh 1.0 and Myeloid diff 2 inactive.
CN(C/N=C(\N)N[N+](=O)[O-])S(=O)(=O)c1ccccc1 was read as SENP1 inh 1.4, VLA-4 inh -1.3, Myeloid diff 2 inactive and Platelet DG rel 6.4.
`CC(N)Cc1c[nH]c2c1ccc1ccccc12` (configuration not stated) gave SENP1 inh -3.3, VLA-4 inh -2.7, Myeloid diff 2 inactive, Platelet DG rel 1.7, Myeloid diff CP1 inactive and GFP autofluor 1.1.
`CN1C(=O)c2ccccc2NC(=O)[C@]12O[C@@H]2c1ccccc1` gave SENP1 inh 0.6, VLA-4 inh -19.6, Myeloid diff 2 inactive and Platelet DG rel -10.2.
Cc1nn(Cc2ccccc2)c(Cl)c1C(=O)OC(C)C(=O)Nc1ccc(F)cc1Cl (configuration not stated) was read as SENP1 inh 1.1, VLA-4 inh -1.9, Myeloid diff 2 inactive, Platelet DG rel 8.2, Myeloid diff CP1 inactive and GFP autofluor 1.1.
For CCC(=NC(C)c1ccccc1)c1c(O)[nH]c(=O)[nH]c1=O (configuration not stated) the results were SENP1 inh 1.0, VLA-4 inh 2.5, Myeloid diff 2 active, Platelet DG rel -3.4, Myeloid diff CP1 inactive and GFP autofluor 0.8.
O=c1[nH]c(=S)n(C2CC2)c(O)c1/C=N/Nc1ccccc1 was read as SENP1 inh 2.5, VLA-4 inh 0.0, Myeloid diff 2 inactive and Platelet DG rel 2.3.
`Cc1ccc(N=C(/N=C(\N)N[N+](=O)[O-])Nc2ccc(C)cc2)cc1` gave SENP1 inh 4.7, VLA-4 inh -2.0, Myeloid diff 2 inactive, Platelet DG rel 8.5, Myeloid diff CP1 inactive and GFP autofluor 0.6.
`CCc1cc2c(cc1-c1csc(C/C(N)=N/O)n1)C(C)(C)CCC2(C)C` gave SENP1 inh -0.7, Myeloid diff 2 active, Myeloid diff CP1 inactive and GFP autofluor 2.5.
`O=c1[nH]c(=S)n(C2CC2)c(O)c1/C=N/Nc1cccc2ccccc12` gave SENP1 inh -36.5, VLA-4 inh -69.7, Myeloid diff 2 inactive, Platelet DG rel 12.1, Myeloid diff CP1 inactive and GFP autofluor 2.1.
Screening COc1ccc(C2C(C(=O)N3CCC4(CC3)OCCO4)c3cc(OC)c(OC)cc3C(=O)N2C)cc1 (configuration not stated) returned SENP1 inh 0.3, VLA-4 inh 3.7, Myeloid diff 2 inactive, Platelet DG rel 6.8, Myeloid diff CP1 inactive and GFP autofluor 0.0.
Screening OCC[n+]1c2ccccc2nc2ccc(N3CCOCC3)cc21 returned SENP1 inh 0.3, VLA-4 inh -6.0, Myeloid diff 2 active, Platelet DG rel 11.3, Myeloid diff CP1 inactive and GFP autofluor 0.6.
Screening O=P(CN1CCN(c2ccccc2)CC1)(N1CCCCC1)N1CCCCC1 returned SENP1 inh 0.5, VLA-4 inh -16.3, Myeloid diff 2 active, Platelet DG rel 8.6, Myeloid diff CP1 inactive and GFP autofluor 0.0.
For CCCNC(=O)N1[C@H]2CC[C@@H]1C(C(=O)OC)=C(c1ccc(Cl)c(C(F)(F)F)c1)C2 the results were SENP1 inh 0.6, VLA-4 inh -1.1, Myeloid diff 2 inactive, Myeloid diff CP1 inactive and GFP autofluor 0.6.
Screening COC(=O)C1=C(c2ccc(Cl)c(C(F)(F)F)c2)C[C@@H]2CC[C@H]1N2C(=O)N1CCCC1 returned SENP1 inh -1.6, VLA-4 inh -7.9, Myeloid diff 2 inactive, Myeloid diff CP1 inactive and GFP autofluor 0.0.
Screening COc1ccc(OCCOc2cccc(C=C3C(=O)NC(=O)NC3=O)c2)cc1 returned VLA-4 inh 2.1 and Platelet DG rel -6.8.
`CCc1ccc(NC(=O)C(C)OC(=O)c2c(C)nn(Cc3ccccc3)c2Cl)cc1` (configuration not stated) gave SENP1 inh -0.1, VLA-4 inh 7.6, Myeloid diff 2 inactive and Platelet DG rel -4.6.
Screening CCOC(=O)C1SC2(C(F)(F)F)CC1(O)c1c(C)cc(C)nc1O2 (configuration not stated) returned SENP1 inh -0.7, VLA-4 inh 4.4, Myeloid diff 2 active, Platelet DG rel -7.1, Myeloid diff CP1 inactive and GFP autofluor 0.3.
Screening CC1CCCC(C)N1/N=C/c1c[nH]c2ccc(Br)cc12 (configuration not stated) returned SENP1 inh -4.3, VLA-4 inh -1.0, Myeloid diff 2 inactive, Platelet DG rel 7.5, Myeloid diff CP1 inactive and GFP autofluor 1.7.
Screening CN(CCOc1ccc(C=C2C(=O)NC(=O)NC2=O)cc1)c1ccccn1 returned SENP1 inh 1.5, VLA-4 inh 1.6, Myeloid diff 2 inactive, Platelet DG rel 5.0, Myeloid diff CP1 inactive and GFP autofluor 0.0.
`COc1ccc(CCNCc2sccc2C)cc1` gave SENP1 inh -0.1, VLA-4 inh 2.4, Myeloid diff 2 inactive and Platelet DG rel -7.2.
COC(=O)C1=C(c2cc3ccccc3s2)C[C@@H]2CC[C@H]1N2C(=O)NCC1CC1 was read as SENP1 inh 0.6, VLA-4 inh 4.0, Myeloid diff 2 inactive, Platelet DG rel -1.5, Myeloid diff CP1 inactive and GFP autofluor 0.0.
Screening O=C(CCc1nnc2ccc(NCc3ccccc3)nn12)N1CCC2(CC1)OCCO2 returned SENP1 inh -0.2, VLA-4 inh 2.3, Myeloid diff 2 inactive and Platelet DG rel -8.8.
`CCOC(=O)c1c(C)n(Cc2ccc(F)cc2)c2ccc(O)cc12` gave SENP1 inh 1.3, VLA-4 inh 3.8, Myeloid diff 2 inactive and Platelet DG rel 2.7.
Screening O=C(CCc1ccccc1)N1Cc2cc(N3CCOCC3)ccc2-n2nncc2C1 returned SENP1 inh 2.2 and Myeloid diff 2 inactive.
`CC(C)CCC1(CCO)C(=O)NC(=S)NC1=O` gave SENP1 inh -1.1 and Myeloid diff 2 inactive.
`COC(=O)C1=C(c2cc3ccccc3s2)C[C@@H]2CC[C@H]1N2C(=O)NC1CC1` gave SENP1 inh 2.7, VLA-4 inh 11.9, Myeloid diff 2 inactive and Platelet DG rel 0.9.
For COC(=O)C(=O)N1CC2(C)CNCC(C)(C1)C2=O the results were SENP1 inh -1.0, VLA-4 inh 17.4, Myeloid diff 2 inactive and Platelet DG rel 22.8.
